Tests used:
Settings in all cases: stereoisomer not certain
OR52K2 (Homo sapiens) = OR52K2 (Homo sapiens) (UniProt Q8NGK3)
Summary of the method: (§1)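 Each receptor–molecule pair is labelled responsive or non-responsive (inactive) according to whether the original authors judged the measured signal statistically different from baseline. The data were taken from the main text and supplementary material of published papers and checked for typos and inconsistencies. Assay methods differed by source, with transient luciferase assays in mammalian cell lines being common.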

OR52L1 (Homo sapiens) [1] = target: OR52L1 (Homo sapiens) (UniProt Q8NGH7)
Summary of the method: as §1
Target sequence in this assay (Q8NGH7 whole entry): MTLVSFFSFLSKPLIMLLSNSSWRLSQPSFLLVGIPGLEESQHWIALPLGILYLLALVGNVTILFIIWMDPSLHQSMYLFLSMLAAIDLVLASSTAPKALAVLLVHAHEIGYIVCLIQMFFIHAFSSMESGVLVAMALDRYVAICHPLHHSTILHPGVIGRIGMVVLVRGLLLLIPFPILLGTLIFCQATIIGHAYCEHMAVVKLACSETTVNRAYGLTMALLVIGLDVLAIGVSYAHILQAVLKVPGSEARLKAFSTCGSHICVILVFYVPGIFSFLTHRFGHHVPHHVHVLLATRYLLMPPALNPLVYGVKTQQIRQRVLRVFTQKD

OR52M1 (Homo sapiens) = OR52M1 (Homo sapiens) (UniProt Q8NGK5)
Summary of the method: as §1

OR52N1 (Homo sapiens) = OR52N1 (Homo sapiens) (UniProt Q8NH53)
Summary of the method: as §1

OR52N2 (Homo sapiens) = OR52N2 (Homo sapiens) (UniProt Q8NGI0)
Summary of the method: as §1

OR52N4 (Homo sapiens) = OR52N4 (Homo sapiens) (UniProt Q8NGI2)
Summary of the method: as §1

OR52N5 (Homo sapiens) = OR52N5 (Homo sapiens) (UniProt Q8NH56)
Summary of the method: as §1

OR52R1 (Homo sapiens) = OR52R1 (Homo sapiens) (UniProt Q8NGF1)
Summary of the method: as §1

OR52W1 (Homo sapiens) = OR52W1 (Homo sapiens) (UniProt Q6IF63)
Summary of the method: as §1

OR52L1 (Homo sapiens) [2] = target: OR52L1 (Homo sapiens) (UniProt Q8NGH7); remark: listed apart in the source
Summary of the method: as §1
Target sequence in this assay (Q8NGH7 as listed by the source): as the sequence (Q8NGH7 whole entry) above, with R140C, R161C, T183K, R297W counted along it

Measured: odorant receptor agonist call

OR52W1 (Homo sapiens), sequence (Q6IF63 whole entry): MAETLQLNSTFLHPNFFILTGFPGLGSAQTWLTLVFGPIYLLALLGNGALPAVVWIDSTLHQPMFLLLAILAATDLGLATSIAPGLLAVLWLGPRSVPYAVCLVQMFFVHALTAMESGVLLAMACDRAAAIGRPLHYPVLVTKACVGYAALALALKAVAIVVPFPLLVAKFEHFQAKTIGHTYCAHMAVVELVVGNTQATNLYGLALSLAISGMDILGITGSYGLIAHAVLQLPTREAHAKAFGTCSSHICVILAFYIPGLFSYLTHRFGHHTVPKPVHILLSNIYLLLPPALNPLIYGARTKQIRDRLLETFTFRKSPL
OR52N2 (Homo sapiens), sequence (Q8NGI0 whole entry): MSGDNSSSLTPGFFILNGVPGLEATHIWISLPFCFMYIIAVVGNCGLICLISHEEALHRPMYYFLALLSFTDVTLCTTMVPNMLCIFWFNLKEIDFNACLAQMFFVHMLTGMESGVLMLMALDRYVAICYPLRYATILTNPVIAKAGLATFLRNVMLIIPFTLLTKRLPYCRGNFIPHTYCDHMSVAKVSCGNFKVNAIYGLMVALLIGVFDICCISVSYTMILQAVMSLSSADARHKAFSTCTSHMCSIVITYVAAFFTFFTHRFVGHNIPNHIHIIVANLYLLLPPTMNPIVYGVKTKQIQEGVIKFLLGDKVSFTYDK
OR52K2 (Homo sapiens), sequence (Q8NGK3 whole entry): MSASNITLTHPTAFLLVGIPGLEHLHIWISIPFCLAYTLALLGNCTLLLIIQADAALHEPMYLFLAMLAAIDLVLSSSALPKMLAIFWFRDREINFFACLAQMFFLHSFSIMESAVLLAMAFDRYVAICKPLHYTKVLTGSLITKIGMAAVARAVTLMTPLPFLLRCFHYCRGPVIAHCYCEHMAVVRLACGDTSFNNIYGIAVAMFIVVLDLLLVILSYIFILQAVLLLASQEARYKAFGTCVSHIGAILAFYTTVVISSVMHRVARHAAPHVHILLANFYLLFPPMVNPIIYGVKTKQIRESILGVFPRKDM
OR52N4 (Homo sapiens), sequence (Q8NGI2 whole entry): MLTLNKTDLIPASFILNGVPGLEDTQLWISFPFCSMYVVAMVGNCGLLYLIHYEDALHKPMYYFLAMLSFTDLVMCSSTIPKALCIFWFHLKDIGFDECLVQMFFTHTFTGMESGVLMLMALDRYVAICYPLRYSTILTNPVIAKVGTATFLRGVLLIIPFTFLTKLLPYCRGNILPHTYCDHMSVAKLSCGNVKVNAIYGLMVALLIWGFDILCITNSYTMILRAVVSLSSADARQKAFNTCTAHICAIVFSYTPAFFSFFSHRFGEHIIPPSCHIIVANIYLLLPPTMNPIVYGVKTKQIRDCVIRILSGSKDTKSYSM
OR52M1 (Homo sapiens), sequence (Q8NGK5 whole entry): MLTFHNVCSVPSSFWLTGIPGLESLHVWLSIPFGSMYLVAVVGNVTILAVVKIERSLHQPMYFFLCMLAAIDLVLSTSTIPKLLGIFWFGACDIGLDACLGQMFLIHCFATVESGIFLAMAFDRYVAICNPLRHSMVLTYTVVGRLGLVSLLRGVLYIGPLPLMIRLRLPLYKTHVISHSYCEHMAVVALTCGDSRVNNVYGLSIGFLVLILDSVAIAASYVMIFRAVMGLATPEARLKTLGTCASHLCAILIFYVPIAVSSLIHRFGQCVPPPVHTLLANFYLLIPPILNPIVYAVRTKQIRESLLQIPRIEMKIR
OR52N5 (Homo sapiens), sequence (Q8NH56 whole entry): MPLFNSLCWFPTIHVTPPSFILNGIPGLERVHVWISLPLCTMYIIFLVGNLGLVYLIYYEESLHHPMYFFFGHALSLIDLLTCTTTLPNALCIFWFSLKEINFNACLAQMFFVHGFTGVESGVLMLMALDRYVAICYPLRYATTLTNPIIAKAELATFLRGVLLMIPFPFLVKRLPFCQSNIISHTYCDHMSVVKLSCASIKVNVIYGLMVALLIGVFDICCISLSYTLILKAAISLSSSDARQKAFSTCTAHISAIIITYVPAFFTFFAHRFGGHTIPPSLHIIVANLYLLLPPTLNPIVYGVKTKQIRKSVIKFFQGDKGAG
OR52N1 (Homo sapiens), sequence (Q8NH53 whole entry): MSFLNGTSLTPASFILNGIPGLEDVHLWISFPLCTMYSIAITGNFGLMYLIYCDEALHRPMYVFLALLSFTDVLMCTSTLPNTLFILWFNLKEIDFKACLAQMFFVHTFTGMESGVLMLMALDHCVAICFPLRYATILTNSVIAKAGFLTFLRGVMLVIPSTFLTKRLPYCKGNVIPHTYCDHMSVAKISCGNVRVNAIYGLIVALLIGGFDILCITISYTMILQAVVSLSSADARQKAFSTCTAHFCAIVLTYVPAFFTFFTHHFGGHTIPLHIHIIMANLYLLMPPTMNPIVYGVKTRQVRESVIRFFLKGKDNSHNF
OR52R1 (Homo sapiens), sequence (Q8NGF1 whole entry): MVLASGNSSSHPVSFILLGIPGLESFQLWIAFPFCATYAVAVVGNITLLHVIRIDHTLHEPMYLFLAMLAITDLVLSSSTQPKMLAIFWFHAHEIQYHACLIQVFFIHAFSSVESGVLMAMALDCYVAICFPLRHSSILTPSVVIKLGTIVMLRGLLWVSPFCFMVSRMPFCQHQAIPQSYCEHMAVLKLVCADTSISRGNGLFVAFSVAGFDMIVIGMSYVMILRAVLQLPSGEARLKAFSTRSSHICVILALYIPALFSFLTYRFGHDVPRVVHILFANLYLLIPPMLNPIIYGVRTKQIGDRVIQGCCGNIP

C=CCOC(=O)Cc1ccccc1
inactive: OR52K2 (Homo sapiens) | OR52L1 (Homo sapiens) [1] | OR52M1 (Homo sapiens) | OR52N1 (Homo sapiens) | OR52N2 (Homo sapiens) | OR52N4 (Homo sapiens) | OR52N5 (Homo sapiens) | OR52R1 (Homo sapiens) | OR52W1 (Homo sapiens)

Cc1c([N+](=O)[O-])c(C)c([N+](=O)[O-])c(C(C)(C)C)c1[N+](=O)[O-]
inactive: OR52K2 (Homo sapiens) | OR52L1 (Homo sapiens) [2] | OR52M1 (Homo sapiens) | OR52N1 (Homo sapiens) | OR52N2 (Homo sapiens) | OR52N4 (Homo sapiens) | OR52N5 (Homo sapiens) | OR52R1 (Homo sapiens) | OR52W1 (Homo sapiens)
